ChEMBL document CHEMBL3745597, “Fragment-Based Discovery of Subtype-Selective Adenosine Receptor Ligands from Homology Models” (J Med Chem, 2015)
Activity calls are given as the source filed them. No cut-off for these calls is given here.

Legend:
Adenosine receptor A3 [1] = target: T1, Adenosine receptor A3 (Homo sapiens, UniProt P0DMS8); assay: Displacement of CA200645 from human adenosine A3 receptor expressed in CHO CRE-SPAP cells incubated for 1 hr by fluorescence analysis; type: cell-based
Summary of the method: (§1)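 Live confluent CHO cells expressing A1AR or A3AR were washed into HEPES-buffered saline, pH 7.4. Increasing concentrations of competitor were added with 25 nM fluorescent xanthine ligand CA200645 and incubated 1 h at 37°C, then imaged for total intensity. IC50 was converted to Ki by Cheng-Prusoff using ligand KD 17.0 nM (A1) or 3.11 nM (A3). Values are mean of n experiments run in duplicate.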

Adenosine receptor A1 = target: T2, Adenosine receptor A1 (Homo sapiens, UniProt P30542); assay: Displacement of CA200645 from human adenosine A1 receptor expressed in CHO cells incubated for 1 hr by fluorescence analysis; type: cell-based; summary of the method: as §1
T2 sequence (P30542 whole entry): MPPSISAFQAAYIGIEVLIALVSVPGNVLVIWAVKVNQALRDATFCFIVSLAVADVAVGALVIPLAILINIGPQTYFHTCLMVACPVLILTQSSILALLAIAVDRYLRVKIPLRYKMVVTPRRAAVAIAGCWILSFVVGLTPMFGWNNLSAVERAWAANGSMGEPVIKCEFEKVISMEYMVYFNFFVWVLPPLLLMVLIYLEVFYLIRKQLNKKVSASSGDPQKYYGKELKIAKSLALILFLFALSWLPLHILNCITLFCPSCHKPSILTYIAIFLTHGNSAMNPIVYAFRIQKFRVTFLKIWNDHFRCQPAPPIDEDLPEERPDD

[2] = target: Adenosine receptors; A1 & A3 (Homo sapiens) (UniProt P30542+P0DMS8); assay: Selectivity ratio of Ki for human adenosine A1 receptor expressed in CHO cells to Ki for human adenosine A3 receptor expressed in CHO CRE-SPAP cells; type: functional, cell-based
Summary of the method: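 Ratio of Ki at A1AR to Ki at A3AR. Both Ki values come from the live-cell CA200645 competition assay (25 nM tracer, 1 h, 37°C), with Cheng-Prusoff correction using KD 17.0 nM (A1) and 3.11 nM (A3).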

Adenosine receptor A2a [3] = target: T3, Adenosine receptor A2a (Homo sapiens, UniProt P29274); assay: Displacement of [3H]-ZM241385 from human adenosine A2A receptor expressed in HeLa cells at 10 uM; type: cell-based
Summary of the method: (§2)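 Human A2AAR expressed in transfected HeLa cells, with [3H]-ZM241385 as radioligand. Percent inhibition was measured at a single 10 µM concentration. Ki was determined only where displacement exceeded 50% at 10 µM.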

Adenosine receptor A3 [4] = target: T1, Adenosine receptor A3; assay: Competitive antagonist activity at YFP linked human adenosine A3 receptor expressed in CHO CRE-SPAP cells assessed as inhibition of NECA-induced receptor internalization preincubated for 30 mins followed by addition of NECA measured after 60 mins by H33342 staining-based fluorescence analysis; type: cell-based
Summary of the method: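 Cells stably expressing YFP-tagged A3AR, serum-free DMEM/F12 with 2 mM L-glutamine, preincubated 30 min at 37°C with a fixed 10 µM antagonist or with medium only. Rising NECA concentrations were then added for 60 min. Cells were fixed in 3% paraformaldehyde, nuclei stained with H33342 and imaged confocally. Read-out was YFP granule count per cell. Antagonist KD came from the Gaddum dose-ratio equation, n=5 run in triplicate.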

Adenosine receptor A2a [5] = target: T3, Adenosine receptor A2a; assay: Displacement of [3H]-ZM241385 from human adenosine A2A receptor expressed in HeLa cells; type: cell-based; summary of the method: as §2
HeLa = assay: Selectivity ratio of Ki for human adenosine A2A receptor expressed in HeLa cells to Ki for human adenosine A3 receptor expressed in CHO CRE-SPAP cells; type: cell-based

T1 sequence (P0DMS8 whole entry, looked up): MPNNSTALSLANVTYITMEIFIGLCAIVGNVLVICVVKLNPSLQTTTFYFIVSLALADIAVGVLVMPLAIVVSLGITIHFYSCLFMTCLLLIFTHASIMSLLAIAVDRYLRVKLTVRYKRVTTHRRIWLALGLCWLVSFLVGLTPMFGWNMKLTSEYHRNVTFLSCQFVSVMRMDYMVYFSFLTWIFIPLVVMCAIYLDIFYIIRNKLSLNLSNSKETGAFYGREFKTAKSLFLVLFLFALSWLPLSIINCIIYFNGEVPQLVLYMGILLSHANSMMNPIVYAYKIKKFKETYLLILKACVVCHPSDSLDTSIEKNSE
T3 sequence (P29274 whole entry): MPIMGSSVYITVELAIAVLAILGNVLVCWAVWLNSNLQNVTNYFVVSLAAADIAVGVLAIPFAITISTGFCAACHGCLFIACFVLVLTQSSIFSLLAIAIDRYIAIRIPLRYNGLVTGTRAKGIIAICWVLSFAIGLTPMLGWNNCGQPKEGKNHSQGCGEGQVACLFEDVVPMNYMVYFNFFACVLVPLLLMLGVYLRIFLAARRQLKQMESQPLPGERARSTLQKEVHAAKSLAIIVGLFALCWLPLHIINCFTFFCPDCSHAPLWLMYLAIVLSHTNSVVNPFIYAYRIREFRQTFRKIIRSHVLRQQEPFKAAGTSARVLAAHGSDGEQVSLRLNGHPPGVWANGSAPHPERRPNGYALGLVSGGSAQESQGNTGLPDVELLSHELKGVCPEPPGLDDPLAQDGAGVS

| Structure (SMILES) | Ki (Adenosine receptor A3 [1]; read-out: pKi (converted)) [nM] | Ki (Adenosine receptor A1) [µM] | Ratio Ki [2] | pKi (Adenosine receptor A1; cho) | Activity (Adenosine receptor A2a [3]) | Kd (Adenosine receptor A3 [4]) [nM] | Ki (Adenosine receptor A3 [1]; read-out: Ki) [nM] | Ki (Adenosine receptor A2a [5]) [nM] | Ratio Ki (HeLa) |
| --- | --- | --- | --- | --- | --- | --- | --- | --- | --- |
| O=c1[nH]c(-c2ccco2)nc2scc(-c3ccco3)c12 | 138 | 0.347 | 2 |  |  |  |  |  |  |
| CCc1cc2c(O)nc(N3CCCC3)nc2s1 | 2290 |  | > 38 | > 4 | inactive |  |  |  |  |
| CCc1cc2c(O)ncnc2s1 | 13500 | 75.9 | 6 |  |  |  |  |  |  |
| CCc1cc2c(=O)[nH]c(-c3ccoc3)nc2s1 | 550 | 56.2 | 102 |  | inactive | 741 |  |  |  |
| O=C(Nc1nc2ccccc2s1)c1cc2ccccc2s1 | 331 | 6.17 | 16 |  |  |  |  |  |  |
| CSc1sc(NC(=O)C=C(C)C)nc1C | 2190 | 29.5 | 24 |  |  |  |  |  |  |
| COc1cccc2sc(NC(=O)c3cc4ccccc4s3)nc12 | 110 | 3.09 | 34 |  |  |  | 120 |  |  |
| O=C(Nc1nc(C2CC2)cs1)c1ccoc1 | 105 | 2.95 | 29 |  | inactive |  | 120 |  |  |
| O=C(Nc1ccc2[nH]ncc2c1)c1ccc[nH]1 | 2400 | 3.16 | 1.2 |  |  |  |  |  |  |
| O=C(Nc1nc2c(s1)CCC2)c1cc2ccccc2s1 | 380 | 2.82 | 5 |  |  |  |  |  |  |
| Cc1sc2nc(-c3ccoc3)[nH]c(=O)c2c1C | 398 | 1.95 | 4 |  |  |  |  |  |  |
| O=C(Nc1nc(C2CC2)cs1)c1cc2ccccc2s1 | 33.9 | 3.72 | 101 |  |  | 741 | 40 | 2900 | 72 |
| CCc1cc2c(O)nc(-c3ccncc3)nc2s1 | 2000 | 22.9 | 14 |  |  |  |  |  |  |
| CC(C)(C)C(=O)Nc1nc(C2CC2)cs1 | 4900 | 12.3 | 2 |  |  |  |  |  |  |
| CCc1cc2c(=O)[nH]c(C3CC3)nc2s1 | 1820 | 61.7 | 70 |  |  |  |  |  |  |
